Test system: U2OS
Experiment: Multiplex assay against U2OS
Assay type: toxicity, cell-based
Settings: human
In short: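 On a CQ1 microscope at 37°C and 5% CO2, live cells were imaged after compound addition. They had been stained at seeding with Hoechst33342, BioTracker Green Microtubule Cytoskeleton Dye, MitoTracker Red and Annexin V Alexa Fluor 680. CellPathfinder machine-learning gating assigned cells to Hoechst high-intensity objects or normal cells, normal cells to healthy, pyknosed or fragmented nuclei, and pyknosed cells to mitotic or apoptotic. Tubulin, mitochondrial-mass and membrane-permeability phenotypes are per cents of healthy-nucleus cells.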

[1] = 12 h, 1 µM, compound concentration 1 uM, replicate 1
[2] = 12 h, 1 µM, compound concentration 1 uM, replicate 2
[3] = 12 h, 10 µM, compound concentration 10 uM, replicate 1
[4] = 12 h, 10 µM, compound concentration 10 uM, replicate 2
[5] = 24 h, 1 µM, compound concentration 1 uM, replicate 1
[6] = 24 h, 1 µM, compound concentration 1 uM, replicate 2
[7] = 24 h, 10 µM, compound concentration 10 uM, replicate 1
[8] = 24 h, 10 µM, compound concentration 10 uM, replicate 2
[9] = 48 h, 1 µM, compound concentration 1 uM, replicate 1
[10] = 48 h, 1 µM, compound concentration 1 uM, replicate 2
[11] = 48 h, 10 µM, compound concentration 10 uM, replicate 1
[12] = 48 h, 10 µM, compound concentration 10 uM, replicate 2

CCCCN(CC)c1nc(C)nc2c1c(C)cn2-c1c(C)cc(C)cc1C.Cl
Population Apoptotic (%) [1]: 33% | Population Healthy Nuclei (%) [1]: 76% | Population Hoechst High Intensity Objects (%) [1]: 8% | Population Membrane Permeable-Phenotype (%) [1]: 3% | Population Mitochondria Different-Phenotype (%) [1]: 7% | Population Mitotic Cells (%) [1]: 66% | Population Normal (%) [1]: 91% | Population Tubulin-Different-Phenotype (%) [1]: 6% | Total Cell Count [1]: 135 | Population Apoptotic (%) [2]: 55% | Population Fragmented Nuclei (%) [2]: 13% | Population Healthy Nuclei (%) [2]: 77% | Population Hoechst High Intensity Objects (%) [2]: 3% | Population Membrane Permeable-Phenotype (%) [2]: 5% | Population Mitochondria Different-Phenotype (%) [2]: 8% | Population Mitotic Cells (%) [2]: 44% | Population Normal (%) [2]: 96% | Population Pyknosed Nuclei (%) [2]: 9% | Population Tubulin-Different-Phenotype (%) [2]: 14% | Total Cell Count [2]: 95 | Population Apoptotic (%) [3]: 65% | Population Fragmented Nuclei (%) [3]: 17% | Population Healthy Nuclei (%) [3]: 67% | Population Hoechst High Intensity Objects (%) [3]: 7% | Population Membrane Permeable-Phenotype (%) [3]: 2% | Population Mitochondria Different-Phenotype (%) [3]: 51% | Population Mitotic Cells (%) [3]: 35% | Population Normal (%) [3]: 92% | Population Pyknosed Nuclei (%) [3]: 14% | Population Tubulin-Different-Phenotype (%) [3]: 37% | Total Cell Count [3]: 145 | Population Apoptotic (%) [4]: 20% | Population Fragmented Nuclei (%) [4]: 9% | Population Healthy Nuclei (%) [4]: 83% | Population Hoechst High Intensity Objects (%) [4]: 6% | Population Membrane Permeable-Phenotype (%) [4]: 4% | Population Mitochondria Different-Phenotype (%) [4]: 55% | Population Mitotic Cells (%) [4]: 80% | Population Normal (%) [4]: 93% | Population Pyknosed Nuclei (%) [4]: 6% | Population Tubulin-Different-Phenotype (%) [4]: 19% | Total Cell Count [4]: 78 | Population Apoptotic (%) [5]: 27% | Population Fragmented Nuclei (%) [5]: 7% | Population Healthy Nuclei (%) [5]: 85% | Population Mitochondria Different-Phenotype (%) [5]: 8% | Population Mitotic Cells (%) [5]: 72% | Population Pyknosed Nuclei (%) [5]: 7% | Population Tubulin-Different-Phenotype (%) [5]: 9% | Total Cell Count [5]: 162 | Population Apoptotic (%) [6]: 29% | Population Fragmented Nuclei (%) [6]: 13% | Population Healthy Nuclei (%) [6]: 70% | Population Hoechst High Intensity Objects (%) [6]: 5% | Population Membrane Permeable-Phenotype (%) [6]: 3% | Population Mitochondria Different-Phenotype (%) [6]: 6% | Population Mitotic Cells (%) [6]: 70% | Population Normal (%) [6]: 94% | Population Pyknosed Nuclei (%) [6]: 15% | Population Tubulin-Different-Phenotype (%) [6]: 7% | Total Cell Count [6]: 116 | Population Apoptotic (%) [7]: 68% | Population Fragmented Nuclei (%) [7]: 19% | Population Healthy Nuclei (%) [7]: 62% | Population Hoechst High Intensity Objects (%) [7]: 5% | Population Membrane Permeable-Phenotype (%) [7]: 2% | Population Mitochondria Different-Phenotype (%) [7]: 48% | Population Mitotic Cells (%) [7]: 32% | Population Normal (%) [7]: 94% | Population Pyknosed Nuclei (%) [7]: 17% | Population Tubulin-Different-Phenotype (%) [7]: 26% | Total Cell Count [7]: 152 | Population Apoptotic (%) [8]: 25% | Population Fragmented Nuclei (%) [8]: 8% | Population Healthy Nuclei (%) [8]: 80% | Population Hoechst High Intensity Objects (%) [8]: 4% | Population Membrane Permeable-Phenotype (%) [8]: 3% | Population Mitochondria Different-Phenotype (%) [8]: 54% | Population Mitotic Cells (%) [8]: 75% | Population Normal (%) [8]: 95% | Population Pyknosed Nuclei (%) [8]: 11% | Population Tubulin-Different-Phenotype (%) [8]: 21% | Total Cell Count [8]: 74 | Population Apoptotic (%) [9]: 27% | Population Fragmented Nuclei (%) [9]: 5% | Population Healthy Nuclei (%) [9]: 86% | Population Hoechst High Intensity Objects (%) [9]: 3% | Population Membrane Permeable-Phenotype (%) [9]: 0% | Population Mitochondria Different-Phenotype (%) [9]: 10% | Population Mitotic Cells (%) [9]: 72% | Population Normal (%) [9]: 96% | Population Pyknosed Nuclei (%) [9]: 7% | Population Tubulin-Different-Phenotype (%) [9]: 7% | Total Cell Count [9]: 253 | Population Apoptotic (%) [10]: 28% | Population Fragmented Nuclei (%) [10]: 8% | Population Healthy Nuclei (%) [10]: 82% | Population Hoechst High Intensity Objects (%) [10]: 1% | Population Membrane Permeable-Phenotype (%) [10]: 8% | Population Mitochondria Different-Phenotype (%) [10]: 14% | Population Mitotic Cells (%) [10]: 71% | Population Normal (%) [10]: 98% | Population Pyknosed Nuclei (%) [10]: 8% | Population Tubulin-Different-Phenotype (%) [10]: 13% | Total Cell Count [10]: 170 | Population Apoptotic (%) [11]: 39% | Population Fragmented Nuclei (%) [11]: 18% | Population Healthy Nuclei (%) [11]: 68% | Population Hoechst High Intensity Objects (%) [11]: 6% | Population Membrane Permeable-Phenotype (%) [11]: 4% | Population Mitochondria Different-Phenotype (%) [11]: 30% | Population Mitotic Cells (%) [11]: 60% | Population Normal (%) [11]: 93% | Population Pyknosed Nuclei (%) [11]: 12% | Population Tubulin-Different-Phenotype (%) [11]: 26% | Total Cell Count [11]: 192 | Population Apoptotic (%) [12]: 38% | Population Fragmented Nuclei (%) [12]: 9% | Population Healthy Nuclei (%) [12]: 71% | Population Hoechst High Intensity Objects (%) [12]: 5% | Population Membrane Permeable-Phenotype (%) [12]: 6% | Population Mitochondria Different-Phenotype (%) [12]: 38% | Population Mitotic Cells (%) [12]: 61% | Population Normal (%) [12]: 94% | Population Pyknosed Nuclei (%) [12]: 18% | Population Tubulin-Different-Phenotype (%) [12]: 12% | Total Cell Count [12]: 119

— ChEMBL document CHEMBL4689842, “EUbOPEN Chemogenomics Library wave 1” (2021)
